The test system of series [1] is C3H 10T1/2. Put plainly: Inhibition of Renilla luciferase expression exogenously transfected in mouse C3H10T1/2 cell lysate at 40 uM after 40 mins at room temperature by promega steady-glo luciferase assay. It counts as functional, cell-free.
Series [2] has as its system HepG2. Kind of series: Cytotoxicity against human HepG2 cells at 40 uM/well after 68 hrs by alamar blue assay. Format: functional, cell-based. A digest of the protocol: (§1)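 Cells plated in appropriate medium 24 h before compound. A 10 mM DMSO stock was diluted in EMEM to 160 µM (4×) and added in triplicate to a final 40 µM. Incubated 68 h at 37 °C, then Alamar Blue for 4 h at 37 °C. Fluorescence read at ex 510/em 590 nm. Viability taken relative to DMSO control wells.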
For orientation: The colour change of resazurin is a common sign of viable cells or microbes.

For series [3], the target named is T1, Zinc finger protein GLI1 (Homo sapiens) (UniProt P08151).
T1 sequence (whole entry): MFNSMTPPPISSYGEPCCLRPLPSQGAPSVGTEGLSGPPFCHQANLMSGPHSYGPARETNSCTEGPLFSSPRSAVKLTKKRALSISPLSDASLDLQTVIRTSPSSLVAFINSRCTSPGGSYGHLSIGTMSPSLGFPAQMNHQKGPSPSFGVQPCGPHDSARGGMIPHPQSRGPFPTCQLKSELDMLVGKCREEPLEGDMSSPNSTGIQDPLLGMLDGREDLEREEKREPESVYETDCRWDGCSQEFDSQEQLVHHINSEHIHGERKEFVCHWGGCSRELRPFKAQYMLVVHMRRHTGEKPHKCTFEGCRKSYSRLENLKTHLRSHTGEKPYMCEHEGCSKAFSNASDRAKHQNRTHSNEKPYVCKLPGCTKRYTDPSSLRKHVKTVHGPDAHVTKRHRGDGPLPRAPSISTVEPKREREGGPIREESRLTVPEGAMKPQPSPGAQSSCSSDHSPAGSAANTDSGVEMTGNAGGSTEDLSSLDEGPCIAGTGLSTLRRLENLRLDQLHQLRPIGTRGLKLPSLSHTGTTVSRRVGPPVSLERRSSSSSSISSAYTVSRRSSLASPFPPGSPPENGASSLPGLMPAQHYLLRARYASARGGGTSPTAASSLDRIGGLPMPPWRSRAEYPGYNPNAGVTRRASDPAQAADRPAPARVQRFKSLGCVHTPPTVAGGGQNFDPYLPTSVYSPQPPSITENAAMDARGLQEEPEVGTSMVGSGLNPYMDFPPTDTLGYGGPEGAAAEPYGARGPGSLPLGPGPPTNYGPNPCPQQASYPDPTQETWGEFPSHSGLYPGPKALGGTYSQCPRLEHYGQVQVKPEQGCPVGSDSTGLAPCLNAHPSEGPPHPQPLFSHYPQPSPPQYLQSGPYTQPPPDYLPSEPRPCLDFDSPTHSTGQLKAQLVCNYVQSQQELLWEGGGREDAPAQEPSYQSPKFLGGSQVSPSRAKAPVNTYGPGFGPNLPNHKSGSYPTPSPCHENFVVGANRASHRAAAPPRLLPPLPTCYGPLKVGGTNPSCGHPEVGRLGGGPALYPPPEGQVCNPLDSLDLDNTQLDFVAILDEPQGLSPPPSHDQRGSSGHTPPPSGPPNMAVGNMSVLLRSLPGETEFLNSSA
Put plainly: Inhibition of endogenously overexpressed Gli1-mediated transcriptional activity in human Rh30 cells at 40 uM after 24 hrs by luciferase reporter gene assay. It counts as cell-based. A digest of the protocol:
(§2)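 Human Rh30 rhabdomyosarcoma cells (endogenous Gli1, no exogenous Gli1) in RPMI-1640 with 10% FBS were transfected overnight with Fugene6, GliLuc-BS (500 ng/mL) and pRL-CMV (2.5 ng/mL). Cells were replated, given compound or DMSO 18 h later, and exposed for 24 h at 37 °C, 5% CO2. Read-out was dual luciferase firefly/Renilla, triplicate, DMSO = 0%.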
(In a reporter assay the amount or activity of a reporter protein is the signal.)

The subject of series [4] is C3H 10T1/2. Put plainly: Inhibition of human Gli1 protein expression exogenously transfected in mouse C3H10T1/2 cells at 20 uM by Western blot analysis. It counts as functional, cell-based.
Series [5] has as its system C3H 10T1/2. Put plainly: Inhibition of Photinus pyralis luciferase expression exogenously transfected in mouse C3H10T1/2 cell lysate at 40 uM after 40 mins at room temperature by promega steady-glo luciferase assay. Format: functional, cell-free.
Series [6] can be described thus: Stability in mouse C3H10T1/2 cells assessed as compound degradation at 40 uM after 24 hrs by LCMS analysis. It counts as ADME, cell-based. Particulars: c3h 10t1/2, 24 h.
Series [7] deals with SJRH30. Put plainly: Cytotoxicity against human Rh30 cells at 40 uM/well after 68 hrs by alamar blue assay. Format: functional, cell-based. The procedure, abridged:
as §1

Series [8] relates to MDA-MB-231. Put plainly: Cytotoxicity against human MDA-MB-231 cells at 40 uM/well after 68 hrs by alamar blue assay. Format: functional, cell-based. The procedure, abridged: as §1
The subject of series [9] is C3H 10T1/2. Put plainly: Inhibition of Photinus pyralis luciferase expression exogenously transfected in mouse C3H10T1/2 cell lysate at 60 uM after 40 mins at room temperature by promega steady-glo luciferase assay. Format: functional, cell-free.
Series [10] has as its system Raji. Kind of series: Cytotoxicity against human Raji cells at 40 uM/well after 68 hrs by alamar blue assay. Format: functional, cell-based. A digest of the protocol:
as §1

For series [11], the target named is Zinc finger protein GLI2 (Homo sapiens, UniProt P10070). Put plainly: Inhibition of exogenously transfected human Gli2 delta-N-mediated transcriptional activity in mouse C3H10T1/2 cells after 24 hrs by luciferase reporter gene assay. It counts as cell-based. The note with it: c3h 10t1/2. The procedure, abridged: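 C3H10T1/2 reporter assay run as for hGli1, but with an amino-terminal repressor-domain-deleted hGli2 (ΔNhGli2) in place of hGli1, plus GliLuc-BS and pRL-TK via Fugene6. Compound or DMSO was given for 24 h at 37 °C. Read-out was dual luciferase firefly/Renilla in triplicate, with dose-response curve fitting.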
Chain of Zinc finger protein GLI2 (P10070 whole entry, looked up): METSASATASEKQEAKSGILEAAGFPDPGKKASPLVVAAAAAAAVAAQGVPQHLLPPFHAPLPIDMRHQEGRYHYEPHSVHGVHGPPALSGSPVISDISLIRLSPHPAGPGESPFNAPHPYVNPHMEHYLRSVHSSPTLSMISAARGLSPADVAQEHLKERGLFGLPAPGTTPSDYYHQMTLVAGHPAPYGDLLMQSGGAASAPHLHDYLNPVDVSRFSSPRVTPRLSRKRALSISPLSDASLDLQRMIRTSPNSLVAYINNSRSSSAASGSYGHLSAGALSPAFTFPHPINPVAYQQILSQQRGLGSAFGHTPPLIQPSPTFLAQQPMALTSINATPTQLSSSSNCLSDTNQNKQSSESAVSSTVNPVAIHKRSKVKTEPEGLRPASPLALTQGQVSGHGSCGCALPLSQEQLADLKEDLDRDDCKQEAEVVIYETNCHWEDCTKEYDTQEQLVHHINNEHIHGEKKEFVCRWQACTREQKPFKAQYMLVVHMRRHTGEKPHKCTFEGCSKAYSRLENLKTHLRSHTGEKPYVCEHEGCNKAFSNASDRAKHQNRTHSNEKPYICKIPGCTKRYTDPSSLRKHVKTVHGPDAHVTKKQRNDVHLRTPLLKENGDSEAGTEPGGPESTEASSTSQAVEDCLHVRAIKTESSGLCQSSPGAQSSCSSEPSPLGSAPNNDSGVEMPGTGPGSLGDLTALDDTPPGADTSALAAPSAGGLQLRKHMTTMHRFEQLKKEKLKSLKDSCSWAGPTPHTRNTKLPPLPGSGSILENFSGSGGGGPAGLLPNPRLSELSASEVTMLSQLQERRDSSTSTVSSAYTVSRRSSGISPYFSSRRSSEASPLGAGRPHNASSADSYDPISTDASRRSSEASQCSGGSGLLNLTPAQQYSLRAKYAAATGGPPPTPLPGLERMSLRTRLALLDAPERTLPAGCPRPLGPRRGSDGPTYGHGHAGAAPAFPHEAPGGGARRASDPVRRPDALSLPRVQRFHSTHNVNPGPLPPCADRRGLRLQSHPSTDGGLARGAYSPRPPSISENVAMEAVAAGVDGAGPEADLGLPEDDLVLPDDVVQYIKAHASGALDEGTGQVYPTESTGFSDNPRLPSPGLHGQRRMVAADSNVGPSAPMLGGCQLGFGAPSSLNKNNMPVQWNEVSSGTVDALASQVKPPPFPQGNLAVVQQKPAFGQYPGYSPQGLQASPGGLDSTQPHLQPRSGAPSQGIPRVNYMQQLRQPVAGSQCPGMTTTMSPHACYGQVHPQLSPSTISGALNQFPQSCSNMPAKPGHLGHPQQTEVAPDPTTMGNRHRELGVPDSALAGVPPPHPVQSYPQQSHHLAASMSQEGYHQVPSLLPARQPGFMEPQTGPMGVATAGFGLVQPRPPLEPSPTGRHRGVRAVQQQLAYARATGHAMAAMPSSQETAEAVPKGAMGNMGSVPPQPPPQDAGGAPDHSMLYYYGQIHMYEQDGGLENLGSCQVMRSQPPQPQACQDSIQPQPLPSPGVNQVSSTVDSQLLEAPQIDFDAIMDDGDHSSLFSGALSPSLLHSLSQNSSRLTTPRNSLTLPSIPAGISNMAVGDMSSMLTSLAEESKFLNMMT

Series [12] addresses T1, Zinc finger protein GLI1 (Homo sapiens). Put plainly: Inhibition of endogenously overexpressed Gli1-mediated transcriptional activity in human Rh30 cells at 20 uM after 24 hrs by luciferase reporter gene assay. It counts as cell-based. The procedure, abridged:
as §2

In series [13] the test system is LN-229. Kind of series: Cytotoxicity against human LN229 cells at 40 uM/well after 68 hrs by alamar blue assay. Format: functional, cell-based. A digest of the protocol: as §1
Series [14] deals with C3H 10T1/2. Put plainly: Inhibition of Photinus pyralis and Renilla luciferase expression exogenously transfected in mouse C3H10T1/2 cell lysate at 60 uM after 40 mins at room temperature by promega steady-glo luciferase assay. It counts as functional, cell-free.
In series [15] the test system is C3H 10T1/2. Kind of series: Inhibition of Photinus pyralis luciferase expression exogenously transfected in mouse C3H10T1/2 cell lysate at 20 uM after 40 mins at room temperature by promega steady-glo luciferase assay. Format: functional, cell-free.
For series [16], the target named is T1, Zinc finger protein GLI1 (Homo sapiens). Put plainly: Inhibition of endogenously overexpressed Gli1-mediated transcriptional activity in human Rh30 cells at 10 uM after 24 hrs by luciferase reporter gene assay. Format: cell-based. A digest of the protocol: as §2
Series [17] has as its system C3H 10T1/2. Put plainly: Selectivity ratio of IC50 for exogenously transfected human Gli2 delta-N-mediated transcriptional activity in mouse C3H10T1/2 cells to IC50 for exogenously transfected human Gli1-mediated transcriptional activity in mouse C3H10T1/2 cells. Format: cell-based. The procedure, abridged: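 Ratio of IC50 values from dose-response curves of dual-luciferase Gli-reporter activity in C3H10T1/2 cells. Cells were transfected with ΔNhGli2 versus hGli1, plus GliLuc-BS and pRL-TK, and exposed to compound for 24 h at 37 °C. Triplicate data.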

Series [18] relates to C3H 10T1/2. Put plainly: Inhibition of Photinus pyralis and Renilla luciferase expression exogenously transfected in mouse C3H10T1/2 cell lysate at 20 uM after 40 mins at room temperature by promega steady-glo luciferase assay. Format: functional, cell-free.
Series [19] concerns C3H 10T1/2. Put plainly: Inhibition of Renilla luciferase expression exogenously transfected in mouse C3H10T1/2 cell lysate at 20 uM after 40 mins at room temperature by promega steady-glo luciferase assay. It counts as functional, cell-free.
In series [20] the test system is DU-145. Kind of series: Cytotoxicity against human DU145 cells at 40 uM/well after 68 hrs by alamar blue assay. Format: functional, cell-based. A digest of the protocol: as §1
In series [21] the test system is C3H 10T1/2. Kind of series: Inhibition of Photinus pyralis and Renilla luciferase expression exogenously transfected in mouse C3H10T1/2 cell lysate at 40 uM after 40 mins at room temperature by promega steady-glo luciferase assay. Format: functional, cell-free.
Series [22] concerns C3H 10T1/2. Kind of series: Inhibition of Renilla luciferase expression exogenously transfected in mouse C3H10T1/2 cell lysate at 60 uM after 40 mins at room temperature by promega steady-glo luciferase assay. Format: functional, cell-free.
The target in series [23] is T1, Zinc finger protein GLI1 (Homo sapiens). Put plainly: Inhibition of exogenously transfected human Gli1-mediated transcriptional activity in mouse C3H10T1/2 cells at 20 uM after 24 hrs by luciferase reporter gene assay. It counts as cell-based. Particulars: C3H 10T1/2. The procedure, abridged: (§3)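 They were replated 18 h later, given compound or DMSO 6 h after plating, and exposed for 24 h at 37 °C, 5% CO2. Lysate was read by dual luciferase as firefly/Renilla, triplicate, DMSO = 0%. IC50 came from curve fitting.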

For series [24], the system named is C3H 10T1/2. Put plainly: Inhibition of human Gli1 protein expression exogenously transfected in mouse C3H10T1/2 cells at 40 uM by Western blot analysis. It counts as functional, cell-based. A general note: In western blotting, separated proteins are transferred to a membrane and probed.
Series [25] deals with Daoy. Put plainly: Cytotoxicity against human DaOY cells at 40 uM/well after 68 hrs by alamar blue assay. Format: functional, cell-based. The procedure, abridged: as §1
Series [26] deals with T1, Zinc finger protein GLI1 (Homo sapiens). Put plainly: Inhibition of exogenously transfected human Gli1-mediated transcriptional activity in mouse C3H10T1/2 cells at 40 uM after 24 hrs by luciferase reporter gene assay. It counts as cell-based. The note with it: C3H 10T1/2. A digest of the protocol: as §3
Series [27] relates to BJ. Put plainly: Cytotoxicity against human TERT-immortalized human BJ cells at 40 uM/well after 68 hrs by alamar blue assay. Format: cell-based. The procedure, abridged: as §1
Series [28] can be described thus: Cytotoxicity against mouse C3H10T1/2 cells. Format: cell-based. The note with it: c3h 10t1/2.

Active and inactive are the calls of the source. The calls are words filed in the database; no cut-off is given here.

Take `CCCN(CCc1ccc(O)cc1)C(=O)[C@@H](C)c1cccc(C(=O)c2ccccc2)c1`: the inhibition entry in [1], in [4], in series [5], in series [9], in series [14] and in series [15] was “inactive” throughout. In addition, the inhibition result in [18], in series [19], in series [21], in series [22] and in series [24] was “inactive” in each case. Also, the result in series [2] and in series [13] was inactive. Besides, the inhibition result in series [3], in [12], in [16], in [23] and in [26] was “Active” throughout. For the same molecule, the Stability result in series [6] is listed as “Stable”. Moreover, the result in [7], in [8], in series [10], in series [20] and in series [25] was Active. The molecule also yielded an IC50 in series [11] of 23.9 µM. Also, the fold change (FC) in series [17] was found to be 3. Moreover, in series [27], the Activity entry is “Non-toxic”.

Regarding `C[C@H](C(=O)N(CCc1ccc(O)cc1)CCc1ccc(O)cc1)c1cccc(C(=O)c2ccccc2)c1`, the result in [2] and in series [13] was inactive. In series [6], the Stability entry is given as “Stable”. Also, the outcome in [7], in series [8], in [10], in series [20] and in series [25] was Active. Moreover, the IC50 in series [11] came to 20.5 µM. Besides, the inhibition result in series [23] and in series [26] was “Active” each time. Also, the Activity result in series [27] is “Non-toxic”.

As to `C[C@H](C(=O)NCCc1ccc(O)cc1)c1cccc(C(=O)c2ccccc2)c1`, the inhibition entry in series [1], in series [4], in series [5], in series [9], in series [14] and in [15] was “inactive” in each case. For the same molecule, the inhibition result in series [18], in series [19], in series [21], in [22] and in series [24] was “inactive” throughout. The result in series [2] and in [13] was inactive. The inhibition result in series [3], in [12], in series [16], in series [23] and in series [26] was “Active” each time. In series [6], the Stability result is reported as “Stable”. The result in series [7], in series [8], in [10], in [20] and in series [25] was Active. Also, in series [11], inhibition was half-maximal at 35.2 µM (IC50). For the same molecule, the Activity result in series [28] and in series [27] was “Non-toxic” throughout.

For the molecule `O=C(Cc1c[nH]c2ccc(OCc3ccccc3)cc12)NCCc1ccc(O)cc1`, the outcome in series [2] and in series [13] was inactive. For the same molecule, the outcome in [7], in [8], in series [10], in series [20] and in series [25] was Active. Further, the Activity result in series [28] is recorded as “Toxic”; in series [27], “Non-toxic”. In addition, the inhibition entry in series [23] and in [26] was “Active” throughout.

For `C[C@H](CNC(=O)CCc1ccc(O)cc1)c1cccc(C(=O)c2ccccc2)c1`, the outcome in [2] and in [13] was inactive. Also, the outcome in series [7], in [8], in series [10], in series [20] and in series [25] was Active. The inhibition entry in series [23] and in series [26] was “Active” in each case. Further, in series [27], the Activity entry is reported as “Non-toxic”.

In general, IC50 refers to the concentration that gives 50% inhibition. Read a low IC50 as higher potency.
